Screening data: PubChem, NMMLSC
ABCB1 block – ABCB1 efflux pump inhibitors, primary screen, cell-based, multiplex, flow cytometry, ABCG2 counter-screen; ATP-dependent translocase ABCB1 (Homo sapiens), P08183; CCRF-Adr cells, JC-1 efflux; AID 1326, 2008; inhibition, % at 6.6 µM; 0.067% of 190,000 active; in the data active = inhibition above about 40%;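 also: 0% = vehicle and 100% = reference inhibitor; higher value means more JC-1 retained so stronger ABCB1 efflux block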
MEKK2 WT-MEK5 – modulators of MEK5 binding to wildtype MEKK2, primary screen, biochemical, multiplex bead flow cytometry, Alexa488-MEK5; AID 1531, 2009; 1.1% of 290,000 active; binding response (% of control), % at 10 µM; Mitogen-activated protein kinase kinase kinase 2 (Homo sapiens), Q9Y2U5; Alexa488-MEK5 binding to MEKK2 WT; actives lie on both sides; in the data active = binding response below about 67% or above about 130%
Efflux pump mplx – inhibitors of Candida efflux pumps in yeast, primary screen, S. cerevisiae, Nile Red, multiplex | 0.44% of 330,000 active | S. cerevisiae Candida pump triplex | inhibition, % at 10 µM;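 active = plate passing quality check with inhibition over a set limit, or well fluorescence over plate mean plus 4 SD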;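 also: Nile Red retained in pooled yeast measured as flow cytometry median fluorescence; 0% = buffer negative control and 100% = Enniatin B positive control; higher means more Nile Red kept so more efflux inhibition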
ABCG2 block – ABCG2 efflux pump inhibitors, primary screen, multiplex with ABCB1, IgMXP3 cells, flow cytometry; JC-1 efflux; inhibition, % at 6.6 µM; Broad substrate specificity ATP-binding cassette transporter ABCG2 (Homo sapiens), Q9UNQ0; 0.1% of 190,000 active; AID 1325, 2008;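 active = inhibition above 80%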;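 also: 0% = DMSO and 100% = nicardipine control wells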
Target sequence (Q9UNQ0 whole entry, looked up): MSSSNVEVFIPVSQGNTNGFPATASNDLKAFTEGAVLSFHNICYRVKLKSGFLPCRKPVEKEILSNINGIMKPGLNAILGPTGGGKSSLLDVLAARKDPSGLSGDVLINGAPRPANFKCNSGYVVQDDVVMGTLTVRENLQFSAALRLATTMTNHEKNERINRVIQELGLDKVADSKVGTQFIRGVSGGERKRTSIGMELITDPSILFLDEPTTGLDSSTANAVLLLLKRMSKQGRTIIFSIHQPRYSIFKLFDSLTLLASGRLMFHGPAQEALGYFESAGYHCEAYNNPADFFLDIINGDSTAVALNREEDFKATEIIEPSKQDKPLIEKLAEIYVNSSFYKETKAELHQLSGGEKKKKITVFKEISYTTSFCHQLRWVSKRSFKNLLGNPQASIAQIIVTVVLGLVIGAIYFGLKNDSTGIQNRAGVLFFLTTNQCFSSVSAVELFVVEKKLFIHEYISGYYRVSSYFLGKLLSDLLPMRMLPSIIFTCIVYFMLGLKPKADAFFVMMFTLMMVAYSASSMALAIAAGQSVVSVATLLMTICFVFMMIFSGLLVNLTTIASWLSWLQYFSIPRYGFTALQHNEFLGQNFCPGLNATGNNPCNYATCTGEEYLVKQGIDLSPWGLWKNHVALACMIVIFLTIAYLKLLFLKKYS
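material = IgMXP3 (ABCG2) plus far-red-tagged CCRF-Adr (ABCB1) cells | amount = 3 million cells/mL, equal mix of both lines | also added = JC-1 transporter substrate | dosing = one concentration, 6.6 µM final | schedule = 10 min at 25 °C | measured by = flow cytometric JC-1 green MFI at 530 nm | read-out basis = percent efflux inhibition, scaled nicardipine 100% to DMSO 0%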
MEKK3 PB1 HTS – modulators of MEKK3-MEK5 PB1 binding, primary screen, biochemical, wildtype MEKK3, multiplex bead flow cytometry, Alexa488-MEK5. Mitogen-activated protein kinase kinase kinase 3 (Homo sapiens), Q99759. bead-based flow cytometry, Alexa488-MEK5 binding to MEKK3; actives lie on both sides; 0 = blocked by unlabeled MEK5, 100 = vehicle. binding response (% of control), % at 10 µM. 1.4% of 290,000 active. AID 1529, 2009;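 active = binding response more than 3 SD above or below the average of its plate-row segment, actives on both sides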;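 also: Alexa488 bead fluorescence after subtracting the streptavidin-only scavenger bead signal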
MEKK2mut PB1 HTS – MEK5 binding signal on mutant MEKK2 PB1, primary screen, biochemical, multiplex bead flow cytometry, Alexa488-MEK5; percent response, % at 10 µM; 0.35% of 290,000 active; Alexa488-MEK5 binding to MEKK2 mutant; in the data active = percent response above about 24%, passing the limit was not always enough
Yeast cmpd fluor – compound fluorescence in yeast efflux pump counter-screen; 4% of 1,700 active; fluorescence ratio to DMSO, % at 10 µM; S. cerevisiae AD/pABC3, flow cytometry; AID 588517; shares compounds with Efflux pump mplx;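 active = fluorescence ratio to DMSO above its plate's cutoff, the plate mean ratio plus 5 SD, cut at about 210% in these data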;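 also: unstained yeast with no Nile Red so the signal is compound autofluorescence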
Mdr1 pump inh – inhibitors of Candida albicans Mdr1 efflux, confirmation, flow cytometry, singleplex, Cherry Pick1 set; shares compounds with Efflux pump mplx; AID 588518, 2011; S. cerevisiae AD/CaMDR1, Nile Red efflux; 1% of 1,700 active; inhibition, % at 10 µM; in the data active = inhibition above about 26%;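 also: 0% = DMSO vehicle and 100% = reference inhibitor; higher means more Nile Red retained so more efflux inhibition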
CaCdr2 efflux inh – inhibitors of Candida albicans Cdr2 efflux pump, confirmation, S. cerevisiae AD/CaCDR2, flow cytometry, cherry pick 1, singleplex; AID 588520, 2011; shares compounds with Efflux pump mplx; Nile Red retention; 4% of 1,700 active; Nile Red retention ratio vs DMSO, % at 10 µM; in the data active = Nile Red retention ratio vs DMSO above about 190%;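 also: higher ratio means more blocking of Cdr2 efflux of the dye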
Cdr1 pump inh – inhibitors of Candida albicans Cdr1 efflux pump, confirmation, S. cerevisiae AD/CaCDR1, flow cytometry, cherry pick 1, singleplex. Nile Red efflux. shares compounds with Efflux pump mplx. inhibition, % at 10 µM. 1% of 1,700 active;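 active = inhibition above the screen-wide mean plus twice its standard deviation, cut at about 32% in these data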
* hit, by the source's call; . = no result shown; + = active, no number. Hits are enriched below; roughly 2.5% of the tested compounds scored in any of these assays.

SMILES | ABCB1 block | MEKK2 WT-MEK5 | Efflux pump mplx | ABCG2 block | MEKK3 PB1 HTS | MEKK2mut PB1 HTS | Yeast cmpd fluor | Mdr1 pump inh | CaCdr2 efflux inh | Cdr1 pump inh
O=C(COC(=O)c1ccc(Cl)c(S(=O)(=O)N2CCCCC2)c1)NCC1CCCO1 (centres undefined) | 0 | 89 | 0 | 2 | 94 | -3 | . | . | . | .
CC(NS(=O)(=O)OCC(Cl)(Cl)Cl)c1ccc(Br)cc1 (centres undefined) | . | 82 | 0 | . | 88 | -16 | . | . | . | .
COCCNC(=O)c1sc2ncn(CC(=O)N3CCCCC3)c(=O)c2c1C | 0 | 96 | 1.8* | 0 | 94 | -1 | 106 | 0 | 106 | 0
CC(/C=C1\SC(=S)N(NC(=O)c2ccncc2)C1=O)=C\c1ccccc1 | . | 100 | 0 | . | 99 | -2 | 88 | 0 | 87 | 0
O=C(Cc1cccc2ccccc12)Nc1ccc(OC(F)F)c(Cl)c1 | 0 | 134 | 0 | 1 | 109 | 2 | . | . | . | .
COc1ccc2cc(C#N)c(N3CCN(Cc4nnnn4CCC(C)C)CC3)nc2c1 | 6 | 102 | 0.7* | 44 | 98 | 2 | 118 | 0 | 116 | 0
O=C(CN1CCCc2ccccc21)N/N=C/c1c(O)ccc2ccccc12 | 0 | 112 | 13* | 4 | 100 | 1 | 94 | 0 | 106 | 0
Cc1ccc(NC(=S)NCc2cccn2C)cc1 | 0 | 114 | 1.2* | 8 | 108 | 8 | 105 | 0 | 94 | 0
COCCNC(=O)C1CCCN(S(=O)(=O)c2c(C)noc2/C=C/c2cccs2)C1 (centres undefined) | . | 98 | 0 | . | 101 | -1 | . | . | . | .
O=C(OCCNc1nc(-c2ccccc2)nc2ccccc12)c1cccnc1 | 0 | 99 | 0 | 2 | 92 | -1 | . | . | . | .
CCN(Cc1nc2cc(Cl)ccc2c(=O)[nH]1)C(=O)c1cccc(OCc2c(C)noc2C)c1 | . | . | 1.6* | . | . | . | 95 | 0 | 87 | 0
Cc1ccc(C)c(Cn2nnc3c(=O)[nH]c(C4CCN(S(=O)(=O)c5ccc(S(=O)(=O)NC6CC6)cc5)CC4)nc32)c1 | . | 86 | 3.1* | . | 98 | -5 | 99 | 0 | 105 | 0
CC(C(=O)N(C)Cc1ccccc1)N1CCN(C/C=C/c2ccccc2)CC1 (centres undefined) | . | 98 | 0 | . | 95 | 1 | . | . | . | .
Cc1cccc(C)c1NC(=O)COC(=O)CCc1ccc(S(=O)(=O)N2CCCCC2)cc1 | 1 | 115 | 19* | 2 | 105 | 8 | 101 | 0 | 98 | 0
Nc1ccc2nc(-c3cccc(-c4nc5ccc(N)cc5[nH]4)c3)[nH]c2c1 | . | 107 | 2.1* | . | 97 | 4 | 101 | 0 | 119 | 0
Nc1nc2ccccc2nc1N | 0 | 99 | 0 | 0 | 95 | 1 | . | . | . | .
